Data on 22 molecules can be found in ChEMBL document CHEMBL5154815, “A Series of Substituted Bis-Aminotriazines Are Activators of the Natriuretic Peptide Receptor C” (J Med Chem, 2022).

The source made the active and inactive calls. The rule behind the calls is not given here. Where a SMILES comes first, the peptide text is derived from it.

As usually defined, the Kd is the constant that tells how readily two partners part at equilibrium. In general, EC50 refers to the concentration needed to bring the measured effect to its halfway point. A word on the solubility: it is the dissolved amount per volume that the medium holds. Broadly, the IC50 is the concentration needed to halve the response being measured.

The target of data set [1] is T1, Atrial natriuretic peptide receptor 3 (Homo sapiens, UniProt P17342).
T1 sequence (P17342 whole entry): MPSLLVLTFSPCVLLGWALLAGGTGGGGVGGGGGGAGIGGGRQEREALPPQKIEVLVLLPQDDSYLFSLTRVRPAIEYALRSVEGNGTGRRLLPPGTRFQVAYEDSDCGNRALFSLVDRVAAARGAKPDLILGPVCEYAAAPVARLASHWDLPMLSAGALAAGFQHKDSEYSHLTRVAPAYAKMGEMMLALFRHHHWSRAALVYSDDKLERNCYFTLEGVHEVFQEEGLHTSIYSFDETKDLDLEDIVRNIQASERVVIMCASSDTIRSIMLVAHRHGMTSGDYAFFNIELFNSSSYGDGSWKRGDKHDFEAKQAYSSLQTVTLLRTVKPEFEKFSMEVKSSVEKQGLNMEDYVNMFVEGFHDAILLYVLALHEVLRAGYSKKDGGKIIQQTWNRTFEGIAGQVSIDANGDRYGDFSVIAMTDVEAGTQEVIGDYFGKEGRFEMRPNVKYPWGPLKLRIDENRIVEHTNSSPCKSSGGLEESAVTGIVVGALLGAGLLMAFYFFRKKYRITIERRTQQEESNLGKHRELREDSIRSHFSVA
As to the kind of experiment: Binding affinity to CM5 sensor chip immobilized human NPR-C (27 to 541 residues) assessed as dissociation constant by surface plasmon resonance analysis. (In general: In SPR one partner is held on a chip, and binding of the other changes the refractive index at the surface.)

Data set [2] addresses T1, Atrial natriuretic peptide receptor 3. In words: Displacement of Flu-P19 probe from human NPR-C (27 to 541 residues) by fluorescence polarization analysis. A digest of the protocol: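 Competition fluorescence polarization used NPR-C extracellular domain protein (20 nM final) and Flu-P19 probe (150 pM final) in PBS-P with 1% DMSO. Ligand ranged 600–0.274 μM, and samples were assembled on ice. Read-out was at ex 485/em 520 nm, normalized to buffer+probe and protein+probe controls and blanked with buffer alone. EC50 came from curve fitting.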

In data set [3] the target is T2, Atrial natriuretic peptide receptor 3 (Homo sapiens) (UniProt P17342).
T2 sequence (whole entry): T1 sequence (P17342 whole entry)
As to the kind of experiment: Agonist activity at NPRC in human Hela cells assessed as decrease in forskolin-induced cAMP level at 100 uM relative to control. Details: scale not given: the % may be the effect or the level left. The format is cell-based. A general note: Changes in cAMP serve as a functional read-out for many G protein-coupled receptors.

The conditions of data set [4]: rat, hepatocytes, 20 min, 1 µM.
A short description of data set [5]: Solubility of compound in PBS at 10 mM after 3 hrs by UV analysis. The settings on record: buffer, 10000 µM.
Another data set concerns the target Cytochrome P450 2C19 (Homo sapiens, UniProt P33261). In words: Inhibition of CYP2C19 in human liver microsomes using S-mephenytoin as substrate preincubated for 10 mins followed by NADPH addition and measured after 20 mins by LC/MS/MS analysis.
Data set [6] has as its target T3, Atrial natriuretic peptide receptor 3 (Mus musculus, UniProt P70180).
T3 sequence (P70180 whole entry): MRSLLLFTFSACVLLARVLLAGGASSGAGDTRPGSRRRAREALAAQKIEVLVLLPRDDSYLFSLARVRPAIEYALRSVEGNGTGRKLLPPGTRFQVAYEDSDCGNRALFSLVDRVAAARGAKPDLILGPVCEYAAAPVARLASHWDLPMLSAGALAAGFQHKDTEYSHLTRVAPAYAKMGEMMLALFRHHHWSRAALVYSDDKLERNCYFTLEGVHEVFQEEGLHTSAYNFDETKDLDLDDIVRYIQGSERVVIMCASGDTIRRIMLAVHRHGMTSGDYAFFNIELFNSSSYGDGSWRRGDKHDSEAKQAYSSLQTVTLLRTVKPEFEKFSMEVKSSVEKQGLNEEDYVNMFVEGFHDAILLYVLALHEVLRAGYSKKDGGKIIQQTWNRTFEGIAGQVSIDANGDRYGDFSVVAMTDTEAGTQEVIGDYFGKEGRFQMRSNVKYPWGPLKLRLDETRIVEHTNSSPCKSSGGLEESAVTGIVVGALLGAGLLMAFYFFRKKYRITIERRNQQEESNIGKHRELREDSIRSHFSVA
In words: Agonist activity at NPRC in wild type mouse mesenteric arteries assessed as vasorelaxation by Organ bath assay. Type of data set: tissue-based, Artery.

Data set [7] can be described thus: Stability of compound in pooled human plasma assessed as half life measured upto 120 mins by LC/MS/MS analysis. The settings on record: 2 h.
In data set [8] the target is T4, Atrial natriuretic peptide receptor 3 (Rattus norvegicus, UniProt P41740).
T4 sequence (P41740 whole entry): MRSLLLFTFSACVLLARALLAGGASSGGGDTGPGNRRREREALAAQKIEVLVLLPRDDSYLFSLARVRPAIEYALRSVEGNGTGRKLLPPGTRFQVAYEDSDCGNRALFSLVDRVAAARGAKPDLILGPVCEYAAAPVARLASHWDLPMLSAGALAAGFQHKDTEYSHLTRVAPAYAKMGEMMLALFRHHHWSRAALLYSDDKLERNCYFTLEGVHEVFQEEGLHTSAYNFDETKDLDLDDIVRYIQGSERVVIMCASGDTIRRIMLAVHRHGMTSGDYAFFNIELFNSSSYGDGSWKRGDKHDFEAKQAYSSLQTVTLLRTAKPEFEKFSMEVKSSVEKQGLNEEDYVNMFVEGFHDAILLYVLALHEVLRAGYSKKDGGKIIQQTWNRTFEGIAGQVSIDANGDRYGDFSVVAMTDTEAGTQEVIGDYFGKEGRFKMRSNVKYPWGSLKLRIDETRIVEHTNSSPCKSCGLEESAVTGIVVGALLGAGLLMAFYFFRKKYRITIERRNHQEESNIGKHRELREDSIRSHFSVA
In words: Agonist activity at NPRC in rat small mesenteric arteries assessed as vasorelaxation preincubated with M372049 for 15 mins followed by compound treatment by Organ bath assay. The format is tissue-based, Artery.

In data set [9] the target is T3, Atrial natriuretic peptide receptor 3. As to the kind of experiment: Agonist activity at NPRC in knock out mouse mesenteric arteries assessed as vasorelaxation by Organ bath assay. Type of data set: tissue-based, Artery.
The target of data set [10] is T4, Atrial natriuretic peptide receptor 3. In words: Agonist activity at NPRC in rat aorta assessed as vasorelaxation by Organ bath assay. Type of data set: tissue-based.
A short description of data set [11]: Stability in Sprague-Dawley rat hepatocytes assessed as clearance per […] at 1 uM after 20 mins by LC-MS/MS analysis. Type of data set: ADME, cell-based, Hepatocyte.
In a further data set the target is Cytochrome P450 2C9 (Homo sapiens, UniProt P11712). In words: Inhibition of CYP2C9 in human liver microsomes using diclofenac as substrate preincubated for 10 mins followed by NADPH addition and measured after 10 mins by LC/MS/MS analysis.
For data set [12], the target named is T4, Atrial natriuretic peptide receptor 3. As to the kind of experiment: Agonist activity at NPRC in rat small mesenteric arteries assessed as vasorelaxation by Organ bath assay. Type of data set: tissue-based, Artery.
Data set [13] is described as follows: Protein binding in human plasma by equilibrium dialysis assay. A general note: In equilibrium dialysis free small molecules cross a membrane that holds back macromolecules.
The target of data set [14] is T2, Atrial natriuretic peptide receptor 3 (Homo sapiens). In words: Binding affinity to CM5 sensor chip immobilized human NPR-C (27 to 541 residues) assessed as maximum response by surface plasmon resonance analysis relative to control. The essentials:
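SPR on CM5-immobilized NPR-C (27–541) in PBS-P with 1% DMSO, double-referenced. Observed Rmax was expressed as a percentage of theoretical Rmax. Theoretical Rmax was calculated from immobilized protein response, analyte and ligand molecular weights, and binding stoichiometry.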

For data set [15] the target is unchanged. As to the kind of experiment: Agonist activity at NPRC in human HeLa cells assessed as decrease in forskolin-induced cAMP level at 100 nM. Type of data set: cell-based. The conditions noted are these: filed as agonist.

Cytochrome P450 2C19, sequence (P33261 whole entry): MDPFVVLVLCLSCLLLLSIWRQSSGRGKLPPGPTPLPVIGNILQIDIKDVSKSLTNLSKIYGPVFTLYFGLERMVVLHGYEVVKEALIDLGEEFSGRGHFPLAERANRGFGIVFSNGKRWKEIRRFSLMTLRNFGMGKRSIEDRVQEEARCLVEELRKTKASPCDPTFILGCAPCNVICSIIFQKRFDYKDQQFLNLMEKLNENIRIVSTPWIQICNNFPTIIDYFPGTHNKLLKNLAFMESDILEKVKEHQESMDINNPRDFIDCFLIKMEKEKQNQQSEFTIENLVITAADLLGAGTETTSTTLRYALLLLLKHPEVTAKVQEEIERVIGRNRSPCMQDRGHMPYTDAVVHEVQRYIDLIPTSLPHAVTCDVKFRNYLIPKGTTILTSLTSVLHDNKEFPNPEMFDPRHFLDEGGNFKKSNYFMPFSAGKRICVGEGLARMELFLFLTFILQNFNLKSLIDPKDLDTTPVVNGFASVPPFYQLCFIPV
Cytochrome P450 2C9, sequence (P11712 whole entry): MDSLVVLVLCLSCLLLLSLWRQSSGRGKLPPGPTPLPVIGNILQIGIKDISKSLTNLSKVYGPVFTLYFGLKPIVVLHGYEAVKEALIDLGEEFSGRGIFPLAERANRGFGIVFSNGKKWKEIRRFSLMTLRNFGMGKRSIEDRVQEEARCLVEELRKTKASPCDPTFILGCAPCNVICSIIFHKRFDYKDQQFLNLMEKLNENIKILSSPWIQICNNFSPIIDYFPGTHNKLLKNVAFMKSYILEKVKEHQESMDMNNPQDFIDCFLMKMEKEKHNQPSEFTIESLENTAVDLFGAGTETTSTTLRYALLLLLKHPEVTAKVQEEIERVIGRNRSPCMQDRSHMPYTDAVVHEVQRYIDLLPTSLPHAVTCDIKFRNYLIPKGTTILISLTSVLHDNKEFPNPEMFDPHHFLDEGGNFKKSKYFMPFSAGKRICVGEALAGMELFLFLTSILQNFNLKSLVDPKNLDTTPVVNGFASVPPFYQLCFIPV

Turning to `CC(=O)Nc1ccc(Nc2ncnc(N[C@H](COC(C)(C)C)CC(C)C)n2)cc1`, the Kd in data set [1] worked out at 42.2 µM.

With `CC(=O)Nc1ccc(Nc2ncnc(N[C@H](C(=O)OC(C)(C)C)C(C)(C)C)n2)cc1`, in data set [1], the Kd was 201 µM.

`CC(=O)Nc1ccc(Nc2ncnc(N[C@@H](Cc3ccccc3)C(=O)O)n2)cc1` registered an EC50 in data set [2] of 60 µM.

As for `CCCCS(=O)(=O)Nc1ccc(Nc2ncnc(N[C@@H](CC(C)C)C(=O)OC(C)(C)C)n2)cc1`, in data set [1], the Kd came to 45.1 µM.

Turning to `CC(=O)Nc1ccc(Nc2ncnc(N[C@@H](CC(C)C)C(=O)OC3CCCC3)n2)cc1`, the Kd in data set [1] was determined as 25 µM.

Turning to `COC(=O)[C@H](CC(C)C)Nc1nc(Cl)nc(N[C@H]2CC[C@H](Nc3nc(Cl)nc(N[C@@H](CC(C)C)C(=O)OC)n3)CC2)n1`, the Activity in data set [3] came to 31.4%. Besides, the values for the t1/2 in data set [4] and in data set [7] were above 3.613 h and above 1 h, respectively. In addition, the solubility in data set [5] is above 122.52 mg/mL. Besides, the values for the IC50 against Cytochrome P450 2C19 and against Cytochrome P450 2C9 were 37.8 µM and 4.96 µM, respectively. The EC50 is 1.16 µM in data set [6]; 0.47 µM in data set [8]; 2.64 µM in [9]; 1.43 µM in [10]; 0.97 µM in data set [12]. The CLH in [11] is below 0.64 µL/min. Also, the Kd in data set [1] was found to be 95.7 µM. Further, the PPB in data set [13] came to 99.5%.

`CC(=O)Nc1ccc(Nc2ncnc(N[C@H](CC(C)C)C(=O)OC(C)(C)C)n2)cc1`: in data set [14], the Rmax is below 20%.

Turning to `CC(=O)Nc1ccc(Nc2ncnc(N[C@@H](CCc3ccccc3)C(=O)OC(C)(C)C)n2)cc1`, the EC50 in data set [10] was 3.76 µM. Besides, the Kd in [1] was found to be 23.8 µM.

As to `CC(=O)Nc1ccc(Nc2ncnc(NCC(=O)OC(C)(C)C)n2)cc1`, in [1], the Kd was 832 µM.

Regarding `CC(=O)Nc1ccc(Nc2ncnc(N[C@H](C(=O)OC(C)(C)C)C(C)C)n2)cc1`, in data set [1], the Kd worked out at 79 µM.

As for `CC(=O)Nc1ccc(Nc2ncnc(NC(C)(C)C(=O)OC(C)(C)C)n2)cc1`, the Rmax in [14] is below 20%.

As to `CC(=O)Nc1ccc(Nc2ncnc(N[C@@H](CC(C)C)C(=O)OC(C)(C)C)n2)cc1`, the Activity in data set [3] is 20.6%. The Kd in data set [1] was 30.8 µM.

Consider `CC(=O)Nc1ccc(Nc2ncnc(N[C@@H](Cc3ccc(O)cc3)C(=O)OC(C)(C)C)n2)cc1`, for which the Rmax in data set [14] is below 20%.

Turning to `CC(=O)Nc1ccc(Nc2ncnc(N[C@@H](C)C(=O)OC(C)(C)C)n2)cc1`, in data set [14], the Rmax is below 20%. Further, the figures for the EC50 in data set [10] and in data set [12] were 78.1 µM and 3.45 µM, respectively.

For the molecule `CC(=O)Nc1ccc(Nc2ncnc(N[C@@H](CC(C)C)C(=O)OC(C)C)n2)cc1`, the Kd in [1] came to 84.4 µM.

Take `CC(=O)Nc1ccc(Nc2ncnc(N[C@@H](Cc3ccccc3)C(=O)OC(C)(C)C)n2)cc1`: the Activity in data set [3] is 9.16%. This molecule came in with an EC50 in data set [2] of 32 µM. Moreover, the Kd in [1] amounted to 31.3 µM.

Take `CC(=O)Nc1ccc(Nc2ncnc(N[C@@H](Cc3ccc(F)cc3)C(=O)OC(C)(C)C)n2)cc1`: the EC50 in [10] amounted to 4.43 µM. The Kd in [1] amounted to 23.7 µM.

On to `CC(C)C[C@H](Nc1nc(Cl)nc(Nc2ccc(NS(=O)(=O)c3ccccc3)cc2)n1)C(=O)OC(C)(C)C`, for which the Kd in [1] is 99 µM.

Regarding `CC(=O)Nc1ccc(Nc2nc(Cl)nc(N[C@@H](CC(C)C)C(=O)OC(C)(C)C)n2)cc1`, the dissociation constant Kd in data set [1] worked out at 36.9 µM.

With `CC[C@H](C)[C@H](NC(=O)[C@H](CCCNC(=N)N)NC(=O)[C@H](CC(=O)O)NC(=O)[C@H](CCSC)NC(=O)[C@H](CCCNC(=N)N)NC(=O)CNC(=O)CNC(=O)[C@H](Cc1ccccc1)NC(=O)[C@H](CS)NC(=O)[C@H](CO)NC(=O)[C@H](CO)NC(=O)[C@@H](N)CCCNC(=N)N)C(=O)NCC(=O)N[C@@H](C)C(=O)N[C@@H](CS)C(=O)N[C@@H](CC(N)=O)C(=O)O` (H-RSSCFGGRMDRIGACN-OH), the outcome in data set [15] was Active.

As for `CC(=O)Nc1ccc(Nc2ncnc(N[C@H](C(=O)OC(C)(C)C)C3CCCCC3)n2)cc1`, the EC50 in data set [2] came out at 327 µM; in [10], 6.24 µM. Besides, the Kd in data set [1] is 28 µM.

Take `CCCCS(=O)(=O)Nc1ccc(Nc2nc(Cl)nc(N[C@@H](CC(C)C)C(=O)OC(C)(C)C)n2)cc1`: in data set [1], the Kd was 25.7 µM.
